From ChEMBL document CHEMBL1148492, “Synthesis and structure-activity relationship study of potent cytotoxic analogues of the marine alkaloid Lamellarin D” (2006)
Active and inactive are the calls of the source. No cut-off for these calls is given here.

Key:
A549 [1] = experiment: Antiproliferative activity against human A549 cell line after 72 hrs by SRB assay at 10 ug/mL; type: functional, cell-based
HT-29 [2] = experiment: Antiproliferative activity against human HT29 cell line after 72 hrs by SRB assay at 10 ug/mL; type: functional, cell-based
MDA-MB-231 [3] = experiment: Antiproliferative activity against human MDA-MB-231 cell line after 72 hrs by SRB assay at 10 ug/mL; type: functional, cell-based
HT-29 [4] = experiment: Antiproliferative activity against human HT29 cell line after 72 hrs by SRB assay; type: functional; conditions: HT-29, 72 h
Outline: (§1)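 Cells seeded at 5×10³/well in RPMI and allowed to attach in drug-free medium for 18 h. Compounds were added in DMSO/H2O (3:7) and exposure was continuous for 72 h. Cells were then fixed with cold 50% TCA for 60 min at 4°C, stained with 0.4% SRB in 1% acetic acid for 10 min at room temperature, solubilized in Tris, and OD was read at 490 nm. GI50 was derived from 100×[(T−T0)/(C−T0)]=50.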

A549 [5] = experiment: Antiproliferative activity against human A549 cell line after 72 hrs by SRB assay; type: functional; conditions: A549, 72 h; outline: as §1
MDA-MB-231 [6] = experiment: Antiproliferative activity against human MDA-MB-231 cell line after 72 hrs by SRB assay; type: functional; conditions: MDA-MB-231, 72 h; outline: as §1

SMILES	Activity (A549 [1])	Activity (HT-29 [2])	Activity (MDA-MB-231 [3])	GI50 (HT-29 [4]) [µM]	GI50 (A549 [5]) [µM]	GI50 (MDA-MB-231 [6]) [µM]
COC(=O)c1c(-c2cc(OC)c(OC)c(OC)c2)c(-c2cc(OC)c(OC)c(OC)c2)c2c3cc(OC)c(O)cc3ccn12	inactive	inactive	inactive			
COC(=O)c1c(-c2ccc(O)cc2)c(-c2ccc(O)cc2)c2n1CCc1cc(O)c(OC)cc1-2	inactive	inactive	inactive			
COC(=O)c1c(-c2cc(OC)c(OC(C)C)cc2OC(C)C)c(-c2ccc(OC(C)C)c(OC)c2)c2c3cc(OC)c(OC(C)C)cc3ccn12	inactive		inactive	13.6		
COC(=O)c1c(-c2ccc(O)c(OC)c2)c(-c2ccc(O)c(OC)c2)c2n1CCc1cc(O)c(OC)cc1-2		inactive			14.3	8.5
COC(=O)c1cc(-c2ccc(N(C)C)cc2)c2n1CCc1cc(O)c(OC)cc1-2	inactive	inactive	inactive			
COC(=O)c1c(-c2cc(OC)c(O)cc2OC)c(-c2ccc(O)c(OC)c2)c2n1CCc1cc(O)c(OC)cc1-2		inactive			8.9	7.6
COC(=O)c1c(-c2ccc(OC)c(OC)c2)c(-c2ccc(OC)c(OC)c2)c2c3cc(OC)c(O)cc3ccn12	inactive	inactive	inactive			
COC(=O)c1c(-c2ccc(OC)c(OC)c2)c(-c2ccc(OC)c(OC)c2)c2n1CCc1cc(O)c(OC)cc1-2		inactive			11.2	7.7
COC(=O)c1c(-c2ccc(O)cc2O)c(-c2cccc(O)c2)c2c3cc(OC)c(O)cc3ccn12		inactive			20.8	10.6
COC(=O)c1c(-c2cc(OC)c(OC(C)C)cc2OC(C)C)c(-c2ccc(OC(C)C)c(OC)c2)c2n1CCc1cc(OC(C)C)c(OC)cc1-2	inactive	inactive	inactive			
COC(=O)c1c(-c2ccc(O)cc2)c(-c2ccc(O)cc2)c2c3cc(OC)c(O)cc3ccn12				9.8	3.5	4.1
COC(=O)c1c(-c2cccs2)c(-c2cccs2)c2c3cc(OC)c(OC(C)C)cc3ccn12	inactive	inactive	inactive			
COC(=O)c1c(-c2cc(OC)c(O)cc2O)c(-c2ccc(O)c(OC)c2)c2n1CCc1cc(O)c(OC)cc1-2				17.1	5	3.1
COc1cc(-c2c3c4cc(OC)c(O)cc4oc(=O)c3n3ccc4cc(O)c(OC)cc4c23)ccc1O [LAMELLARIN D]				5.1	0.2	0.25
COC(=O)c1c(-c2ccc(OC)c(OC)c2)c(-c2ccc(O)c(OC)c2)c2c3cc(OC)c(O)cc3ccn12	inactive	inactive	inactive			
COC(=O)c1cc(-c2ccc(O)c(OC)c2)c2n1CCc1cc(O)c(OC)cc1-2				18	14.2	22.3
COC(=O)c1c(-c2ccc(O)cc2)c(-c2ccc(O)c(OC)c2)c2c3cc(OC)c(O)cc3ccn12				10.1	9.8	15
COC(=O)c1c(-c2ccc(N(C)C)cc2)c(-c2ccc(N(C)C)cc2)c2n1CCc1cc(O)c(OC)cc1-2	inactive	inactive				13.7
COC(=O)c1c(-c2ccc(OC)c(OC)c2O)c(-c2cccc(O)c2)c2n1CCc1cc(O)c(OC)cc1-2		inactive			14.7	15.7
COC(=O)c1c(-c2ccc(OC(F)(F)F)cc2)c(-c2ccc(OC(F)(F)F)cc2)c2c3cc(OC)c(O)cc3ccn12	inactive	inactive	inactive			
COC(=O)c1cc(-c2cc(OC)ccc2OC)c2n1CCc1cc(O)c(OC)cc1-2	inactive	inactive				12.7
COC(=O)c1c(-c2ccc(OC)c(OC)c2)c(-c2ccc(OC)c(OC)c2)c2n1CCc1cc(OC(C)C)c(OC)cc1-2				1	0.81	0.98
COC(=O)c1cc(-c2cc(OC)c(OC)c(OC)c2)c2n1CCc1cc(OC(C)C)c(OC)cc1-2	inactive	inactive	inactive			

SMILES	Activity (A549 [1])	Activity (HT-29 [2])	Activity (MDA-MB-231 [3])	GI50 (HT-29 [4]) [µM]	GI50 (A549 [5]) [µM]	GI50 (MDA-MB-231 [6]) [µM]
COC(=O)c1c(-c2ccc(OC(F)(F)F)cc2)c(-c2ccc(OC(F)(F)F)cc2)c2n1CCc1cc(O)c(OC)cc1-2	inactive	inactive	inactive			
COC(=O)c1cc(-c2ccc(N(C)C)cc2)c2n1CCc1cc(OC(C)C)c(OC)cc1-2	inactive	inactive	inactive			
COC(=O)c1c(-c2cccc(O)c2)c(-c2cccc(O)c2)c2c3cc(OC)c(O)cc3ccn12				18.4	6.3	7.2
COC(=O)c1cc(-c2ccc(O)c(OC)c2)c2n1CCc1cc(OC(C)C)c(OC)cc1-2				18.1	20.3	19
COC(=O)c1cc(-c2cccs2)c2c3cc(OC)c(O)cc3ccn12	inactive	inactive				26.3
COC(=O)c1c(-c2cccs2)c(-c2cccs2)c2n1CCc1cc(OC(C)C)c(OC)cc1-2	inactive	inactive	inactive			
COC(=O)c1c(-c2cccc([N+](=O)[O-])c2)c(-c2cccc([N+](=O)[O-])c2)c2n1CCc1cc(O)c(OC)cc1-2				11.3	18	10.1
COC(=O)c1c(-c2cc(OC)c(O)cc2O)c(-c2ccc(O)c(OC)c2)c2c3cc(OC)c(O)cc3ccn12				7.9	0.45	0.71
COC(=O)c1c(-c2cc(OC)c(O)cc2OC)c(-c2ccc(O)c(OC)c2)c2c3cc(OC)c(O)cc3ccn12	inactive	inactive	inactive			
COC(=O)c1cc(-c2cc(OC)c(OC)c(OC)c2)c2c3cc(OC)c(O)cc3ccn12	inactive	inactive	inactive			
COC(=O)c1cc(-c2ccc(OC(C)C)c(OC)c2)c2n1CCc1cc(OC(C)C)c(OC)cc1-2	inactive	inactive	inactive			
COC(=O)c1c(-c2cccc([N+](=O)[O-])c2)c(-c2cccc([N+](=O)[O-])c2)c2c3cc(OC)c(O)cc3ccn12	inactive			8.9		18.3
COC(=O)c1c(-c2ccc(OC)cc2)c(-c2ccc(OC)cc2)c2n1CCc1cc(O)c(OC)cc1-2				10.3	9.2	14.4
COC(=O)c1c(-c2ccc(O)c(OC)c2)c(-c2ccc(O)c(OC)c2)c2c3cc(OC)c(O)cc3ccn12				8.1	7.1	7.5
COC(=O)c1cc(-c2ccc(O)c(OC)c2)c2c3cc(OC)c(O)cc3ccn12				23.9	10.9	11.2
COC(=O)c1c(-c2cccs2)c(-c2cccs2)c2c3cc(OC)c(O)cc3ccn12		inactive			20.4	19.7
COC(=O)c1c(-c2ccc(O)cc2O)c(-c2cccc(O)c2)c2n1CCc1cc(O)c(OC)cc1-2	inactive	inactive	inactive			
COC(=O)c1c(-c2cc(O)c(O)cc2O)c(-c2cc(OC)ccc2OC)c2c3cc(OC)c(O)cc3ccn12				7.1	4.7	3.2
COC(=O)c1c(-c2cc(O)c(O)cc2O)c(-c2cc(OC)ccc2OC)c2n1CCc1cc(O)c(OC)cc1-2				8.4	13.7	10.5
COC(=O)c1cc(-c2cc(OC)ccc2OC)c2c3cc(OC)c(O)cc3ccn12		inactive			13.3	19.9
COC(=O)c1c(-c2cc(OC)c(OC)c(OC)c2)c(-c2cc(OC)c(OC)c(OC)c2)c2n1CCc1cc(OC(C)C)c(OC)cc1-2			inactive	34	67.9	
COC(=O)c1c(-c2ccc(O)c(OC)c2)c(-c2ccc(O)c(OC)c2)c2n1CCc1cc(OC(C)C)c(OC)cc1-2				6.9	14.7	7.1
COC(=O)c1c(-c2ccc(OC)cc2)c(-c2ccc(OC)cc2)c2c3cc(OC)c(O)cc3ccn12	inactive			9.7		9.9
